Measured values as given in ChEMBL document CHEMBL1795205, “The new 5- or 6-azapyrimidine and cyanuric acid derivatives of l-ascorbic acid bearing the free C-5 hydroxy or C-4 amino group at the ethylenic spacer: CD-spectral absolute configuration determination and biological activity evaluations” (Eur J Med Chem, 2011).

Columns and labels:
MCF7 [1] = test: Cytostatic activity against human MCF7 cells assessed as inhibition of cell proliferation after 72 hrs by MTT assay; type: functional, cell-based; conditions: MCF7, 72 h
How it was run: (§1)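 Monolayer cells grown in DMEM with 10% FBS were seeded on day 0 at 3000–6000 cells/well, set by each line's doubling time. Agents were added the next step in five 10-fold dilutions (0.01–100) for 72 h, with DMSO ≤0.1% and a solvent control. MTT absorbance was converted to percentage growth versus untreated wells on the same plate. Where all PGs exceeded 50, the top concentration was reported as ">". ANOVA/Tukey, p<0.05.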

MIA PaCa-2 = test: Cytostatic activity against human MIAPaCa2 cells assessed as inhibition of cell proliferation after 72 hrs by MTT assay; type: functional, cell-based; conditions: MIA PaCa-2, 72 h; how it was run: as §1
HeLa [2] = test: Induction of cell cycle arrest in human HeLa cells assessed as accumulation at G2/M phase at 5 uM after 24 hrs by flow cytometry relative to control; type: functional
How it was run: (§2)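 Cells were seeded at 3×10⁵ per well in 6-well plates and treated after overnight incubation for 24 and 48 h. They were trypsinized, washed three times in PBS, fixed in cold ethanol and stored at −20 °C. Pellets were washed twice in PBS and treated with RNase A at 37 °C for 15 min, then stained with PI for 30 min in the dark. DNA content was measured by flow cytometry.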

HeLa [3] = test: Cytostatic activity against human HeLa cells assessed as inhibition of cell proliferation after 72 hrs by MTT assay; type: functional, cell-based; how it was run: as §1
HeLa [4] = test: Induction of cell cycle arrest in human HeLa cells assessed as accumulation at subG1 phase at 5 uM after 48 hrs by flow cytometry relative to control; type: functional; how it was run: as §2
MCF7 [5] = test: Induction of cell cycle arrest in human MCF7 cells assessed as accumulation at subG1 phase at 5 uM after 48 hrs by flow cytometry (reference value: 0.51 +/- 0.01%); type: functional; how it was run: as §2
HeLa [6] = test: Induction of cell cycle arrest in human HeLa cells assessed as accumulation at G1 phase at 5 uM after 48 hrs by flow cytometry relative to control; type: functional; how it was run: as §2
HeLa [7] = test: Induction of cell cycle arrest in human HeLa cells assessed as accumulation at G1 phase at 10 uM after 48 hrs by flow cytometry (reference value: 56.1 +/- 0.1%); type: functional; how it was run: as §2
HeLa [8] = test: Induction of cell cycle arrest in human HeLa cells assessed as accumulation at S phase at 5 uM after 48 hrs by flow cytometry relative to control; type: functional; how it was run: as §2
MCF7 [9] = test: Induction of cell cycle arrest in human MCF7 cells assessed as accumulation at G1 phase at 5 uM after 48 hrs by flow cytometry (reference value: 52.3 +/- 6.1%); type: functional; how it was run: as §2
HeLa [10] = test: Induction of cell cycle arrest in human HeLa cells assessed as accumulation at G2/M phase at 5 uM after 48 hrs by flow cytometry relative to control; type: functional; how it was run: as §2
MCF7 [11] = test: Induction of cell cycle arrest in human MCF7 cells assessed as accumulation at S phase at 10 uM after 24 hrs by flow cytometry (reference value: 33.4 +/- 0.4%); type: functional; how it was run: as §2
HeLa [12] = test: Induction of cell cycle arrest in human HeLa cells assessed as accumulation at S phase at 10 uM after 48 hrs by flow cytometry (reference value: 40.6 +/- 0.1%); type: functional; how it was run: as §2
MCF7 [13] = test: Induction of cell cycle arrest in human MCF7 cells assessed as accumulation at G1 phase at 5 uM after 24 hrs by flow cytometry (reference value: 50.7 +/- 3.1%); type: functional; how it was run: as §2
WI-38 = test: Cytotoxicity against human WI38 cells assessed as inhibition of cell proliferation after 72 hrs by MTT assay; type: cell-based; conditions: WI-38, 72 h; how it was run: as §1
HeLa [14] = test: Induction of cell cycle arrest in human HeLa cells assessed as accumulation at G1 phase at 5 uM after 24 hrs by flow cytometry relative to control; type: functional; how it was run: as §2
HepG2 = test: Cytostatic activity against human HepG2 cells assessed as inhibition of cell proliferation after 72 hrs by MTT assay; type: functional, cell-based; conditions: HepG2, 72 h; how it was run: as §1
MCF7 [15] = test: Induction of cell cycle arrest in human MCF7 cells assessed as accumulation at S phase at 5 uM after 24 hrs by flow cytometry (reference value: 33.4 +/- 0.4%); type: functional; how it was run: as §2
HeLa [16] = test: Induction of cell cycle arrest in human HeLa cells assessed as accumulation at G2/M phase at 10 uM after 48 hrs by flow cytometry (reference value: 3.25 +/- 0.1%); type: functional; how it was run: as §2
MCF7 [17] = test: Induction of cell cycle arrest in human MCF7 cells assessed as accumulation at G1 phase at 10 uM after 24 hrs by flow cytometry (reference value: 50.7 +/- 3.1%); type: functional; how it was run: as §2
MCF7 [18] = test: Induction of cell cycle arrest in human MCF7 cells assessed as accumulation at G2/M phase at 10 uM after 48 hrs by flow cytometry (reference value: 6.82 +/- 0.3%); type: functional; how it was run: as §2
HeLa [19] = test: Induction of cell cycle arrest in human HeLa cells assessed as accumulation at subG1 phase at 10 uM after 48 hrs by flow cytometry (reference value: 0.16 +/- 0.01%); type: functional; how it was run: as §2
HeLa [20] = test: Induction of cell cycle arrest in human HeLa cells assessed as accumulation at G2/M phase at 10 uM after 24 hrs by flow cytometry (reference value: 10.9 +/- 2.6%); type: functional; how it was run: as §2
MCF7 [21] = test: Induction of cell cycle arrest in human MCF7 cells assessed as accumulation at subG1 phase at 5 uM after 24 hrs by flow cytometry (reference value: 0.68 +/- 0.4%); type: functional; how it was run: as §2
HeLa [22] = test: Induction of cell cycle arrest in human HeLa cells assessed as accumulation at S phase at 5 uM after 24 hrs by flow cytometry relative to control; type: functional; how it was run: as §2
MCF7 [23] = test: Induction of cell cycle arrest in human MCF7 cells assessed as accumulation at G2/M phase at 5 uM after 48 hrs by flow cytometry (reference value: 6.82 +/- 0.3%); type: functional; how it was run: as §2
MCF7 [24] = test: Induction of cell cycle arrest in human MCF7 cells assessed as accumulation at S phase at 5 uM after 48 hrs by flow cytometry (reference value: 40.9 +/- 5.7%); type: functional; how it was run: as §2
MCF7 [25] = test: Induction of cell cycle arrest in human MCF7 cells assessed as accumulation at S phase at 10 uM after 48 hrs by flow cytometry (reference value: 40.9 +/- 5.7%); type: functional; how it was run: as §2
HeLa [26] = test: Induction of cell cycle arrest in human HeLa cells assessed as accumulation at S phase at 10 uM after 24 hrs by flow cytometry (reference value: 44.4 +/- 8.7%); type: functional; how it was run: as §2
HeLa [27] = test: Induction of cell cycle arrest in human HeLa cells assessed as accumulation at subG1 phase at 10 uM after 24 hrs by flow cytometry (reference value: 0.49 +/- 0.2%); type: functional; how it was run: as §2
MCF7 [28] = test: Induction of cell cycle arrest in human MCF7 cells assessed as accumulation at G2/M phase at 10 uM after 24 hrs by flow cytometry (reference value: 15.9 +/- 2.7%); type: functional; how it was run: as §2
SW-620 = test: Cytostatic activity against human SW620 cells assessed as inhibition of cell proliferation after 72 hrs by MTT assay; type: functional, cell-based; conditions: SW-620, 72 h; how it was run: as §1
HeLa [29] = test: Induction of cell cycle arrest in human HeLa cells assessed as accumulation at G1 phase at 10 uM after 24 hrs by flow cytometry (reference value: 44.8 +/- 11.2%); type: functional; how it was run: as §2
MCF7 [30] = test: Induction of cell cycle arrest in human MCF7 cells assessed as accumulation at G1 phase at 10 uM after 48 hrs by flow cytometry (reference value: 52.3 +/- 6.1%); type: functional; how it was run: as §2
MCF7 [31] = test: Induction of cell cycle arrest in human MCF7 cells assessed as accumulation at subG1 phase at 10 uM after 24 hrs by flow cytometry (reference value: 0.68 +/- 0.4%); type: functional; how it was run: as §2
MCF7 [32] = test: Induction of cell cycle arrest in human MCF7 cells assessed as accumulation at G2/M phase at 5 uM after 24 hrs by flow cytometry (reference value: 15.9 +/- 2.7%); type: functional; how it was run: as §2
MCF7 [33] = test: Induction of cell cycle arrest in human MCF7 cells assessed as accumulation at subG1 phase at 10 uM after 48 hrs by flow cytometry (reference value: 0.51 +/- 0.01%); type: functional; how it was run: as §2
HeLa [34] = test: Induction of cell cycle arrest in human HeLa cells assessed as accumulation at subG1 phase at 5 uM after 24 hrs by flow cytometry relative to control; type: functional; how it was run: as §2

## O=C1O/C(=C\Cn2ccc(NC(=O)c3ccccc3)nc2=O)C(OCc2ccccc2)=C1OCc1ccccc1
MCF7 [1]
  IC50: 2.03 µM
MIA PaCa-2
  IC50: 24.2 µM
HeLa [2]
  Activity: 13.1%
HeLa [3]
  IC50: 7.2 µM
HeLa [4]
  Activity: 0.27%
MCF7 [5]
  Activity: 0.37%
HeLa [6]
  Activity: 60.8%
HeLa [7]
  Activity: 52.3%
HeLa [8]
  Activity: 36.5%
MCF7 [9]
  Activity: 50.6%
HeLa [10]
  Activity: 2.8%
MCF7 [11]
  Activity: 39.2%
HeLa [12]
  Activity: 39.5%
MCF7 [13]
  Activity: 57.9%
WI-38
  IC50: 8.49 µM
HeLa [14]
  Activity: 47.1%
HepG2
  IC50: 1.98 µM
MCF7 [15]
  Activity: 28.3%
HeLa [16]
  Activity: 8.3%
MCF7 [17]
  Activity: 54.3%
MCF7 [18]
  Activity: 5.52%
HeLa [19]
  Activity: 0.56%
HeLa [20]
  Activity: 8.45%
MCF7 [21]
  Activity: 0.42%
HeLa [22]
  Activity: 39.9%
MCF7 [23]
  Activity: 13.9%
MCF7 [24]
  Activity: 35.6%
MCF7 [25]
  Activity: 38%
HeLa [26]
  Activity: 53.7%
HeLa [27]
  Activity: 0.2%
MCF7 [28]
  Activity: 6.54%
SW-620
  IC50: > 100 µM
HeLa [29]
  Activity: 37.9%
MCF7 [30]
  Activity: 56.6%
MCF7 [31]
  Activity: 0.2%
MCF7 [32]
  Activity: 13.8%
MCF7 [33]
  Activity: 0.32%
HeLa [34]
  Activity: 0.04%
